Experimental data collected from several papers.
Lines come from different studies, so protocols differ.
Action: inhibitor
CDK5 with p35: Cyclin-dependent kinase 5, with p35 (CDK5, Homo sapiens, UniProt Q00535)
CDK5 with p25: Cyclin-dependent kinase 5, with p25 (CDK5, Homo sapiens, UniProt Q00535)
CDK5: Cyclin-dependent kinase 5 (CDK5, Homo sapiens, UniProt Q00535)

COc1cc2ncnc(Nc3ccc(Oc4ccccc4)cc3C)c2cc1OC  inhibition (CDK5 with p35; enzyme activity; 1 µM): 7%
CNCc1ccc(-c2cc(-c3nc(-c4ccc(S(=O)(=O)C(C)C)cc4)cnc3N)on2)cc1  inhibition (CDK5 with p35; enzyme activity; 2 µM): 16%
CC[C@H](C)[C@H](NC(=O)[C@H](CCC(N)=O)NC(=O)[C@H](CC(C)C)NC(=O)[C@H](CCSC)NC(=O)[C@H](CCCCN)NC(=O)[C@H](CO)NC(=O)[C@H](CO)NC(=O)[C@H](CCSC)NC(=O)[C@H](CC(C)C)NC(=O)[C@H](CC(N)=O)NC(=O)[C@@H](NC(=O)[C@@H](NC(=O)[C@H](CO)NC(=O)[C@H](CC(C)C)NC(=O)[C@H](CS)NC(=O)[C@H](CCCNC(=N)N)NC(=O)[C@H](CC(=O)O)NC(=O)[C@H](Cc1c[nH]c2ccccc12)NC(=O)[C@H](Cc1ccccc1)NC(=O)[C@H](C)NC(=O)[C@H](CCC(=O)O)NC(=O)[C@@H](N)CCCCN)C(C)C)[C@@H](C)CC)C(=O)N[C@@H](CC(N)=O)C(=O)N[C@@H](C)C(=O)O  inhibition (CDK5 with p25; enzyme activity, radiometric; 250 µM): 59%
CNc1cc(Oc2cc(C(=O)Nc3cc(N4CCN(C)CC4)cc(C(F)(F)F)c3)ccc2C)ncn1  inhibition (CDK5; target engagement in cells, chemoproteomics; Huh-7; 1 µM): -37.2%
Cc1ccc(-n2nc(C(C)(C)C)cc2NC(=O)Nc2ccc(OCCN3CCOCC3)c3ccccc23)cc1  inhibition (CDK5 with p25; enzyme activity; 10 µM): 1%
CN1CC(Oc2cnc(C#N)cc2-c2ccn3nc(NC(=O)C4CC4)cc3c2)C1  inhibition (CDK5 with p35; enzyme activity; 1 µM): 12%
CN(C)C1CCN(CC#Cc2nn(C3CCCC3)c3nc(NCc4ccccc4)ncc23)C1 (centres unmarked)  inhibition (CDK5 with p25; enzyme activity, FRET; 0.1 µM): 1%
COc1cc2ncnc(Nc3ccc(Oc4ccccc4)c(C)c3C)c2cc1OC  inhibition (CDK5 with p25; enzyme activity; 1 µM): 3%
CCN1CCN(Cc2ccc(NC(=O)c3ccc(C)c(Oc4ccnc5[nH]ccc45)c3)cc2C(F)(F)F)CC1  inhibition (CDK5; target engagement in cells, chemoproteomics; Huh-7; 10 µM): -42.6%
Nc1nc(Nc2ccc(S(N)(=O)=O)cc2)sc1C(=O)c1ccccc1[N+](=O)[O-]  inhibition (CDK5; enzyme activity; 0.1 µM): 95 to 96%
COc1cc(-c2cc(-c3ccc(N4CCNCC4)cc3)cnc2C)cc(OC)c1OC  inhibition (CDK5; enzyme activity; 0.1 µM): 2%
